Experimental data reported in ChEMBL document CHEMBL4765366, “Targeting fungal virulence factor by small molecules: Structure-based discovery of novel secreted aspartic protease 2 (SAP2) inhibitors” (Eur J Med Chem, 2020).
Active and inactive are the calls of the source. The calls are words filed in the database; no cut-off is given here.

Key:
[1] = tested on: Candida albicans; experiment: Inhibition of recombinant Candida albicans SAP2 at 100 uM using Dabcyl-Arg-Lys-Pro-Ala-Leu-Phe-Phe-Arg-Leu-Glu (EDANS)-Arg-OH as substrate incubated for 30 mins followed by substrate addition and measured after 30 mins by spectrophotometry relative to control; settings: time 60.0 min
How it was run: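 FRET assay with purified expressed C. albicans SAP2 in 50 mM sodium citrate, 50 mM NaCl, pH 4.5. Compound (diluted in DMSO) was preincubated with enzyme 30 min before adding the Dabcyl/EDANS peptide substrate (18.75 μM solution in DMSO). Reaction ran 30 min at 30 °C, then fluorescence was read at ex 340, em 485 nm. Pepstatin A was the positive control.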

[2] = tested on: Candida albicans; experiment: Antibiofilm activity against azole resistant Candida albicans 0304103 assessed as inhibition of biofilm formation incubated for 24 hrs by XTT-dye based assay; type: functional, organism-based; settings: dose 4-64 µg/ml
How it was run: (§1)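 Cell suspensions (1.0 × 10^5 CFU/mL) were adhered for 90 min at 37°C, then rinsed three times with PBS. Compounds were added at a range of concentrations from 2 mg/mL DMSO stocks, with fluconazole as the positive control. Plates were cultured 24 h at 37°C, and biofilm was measured semi-quantitatively by XTT reduction.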

[3] = tested on: Candida albicans; experiment: Upregulation of CPH1 in azole resistant Candida albicans 0304103 at 64 ug/ml by qRT-PCR analysis; type: functional; settings: dose 64.0 µg/ml
[4] = tested on: Candida albicans; experiment: Upregulation of TEC1 in azole resistant Candida albicans 0304103 at 64 ug/ml by qRT-PCR analysis; type: functional; settings: dose 64.0 µg/ml
[5] = tested on: Candida tropicalis; experiment: Inhibition of hyphal formation in azole resistant Candida tropicalis 10186 at 64 ug/ml incubated for 7 hrs by microscopic imaging analysis; type: functional
How it was run: (§2)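 Yeast cells (1.0 × 10^5 CFU/mL) were exposed to a range of compound concentrations, with fluconazole as the positive drug. Plates were incubated at 37°C for 3 h (C. albicans 0304103 and SC5314) or 7 h (C. tropicalis 10186). Hyphal growth was then observed and photographed by microscopy.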

[6] = tested on: Candida albicans; experiment: Downregulation of SAP2 in azole resistant Candida albicans 0304103 at 64 ug/ml by qRT-PCR analysis; type: functional; settings: dose 64.0 µg/ml
[7] = tested on: Candida tropicalis; experiment: Inhibition of hyphal formation in azole resistant Candida tropicalis 10186 at 4 to 16 ug/ml incubated for 7 hrs by microscopic imaging analysis; type: functional, organism-based; settings: dose 4-16 µg/ml; how it was run: as §2
[8] = tested on: Candida albicans; experiment: Inhibition of hyphal formation in azole sensitive Candida albicans SC5314 at 128 ug/ml incubated for 3 hrs by microscopic imaging analysis; type: functional; how it was run: as §2
[9] = tested on: Candida albicans; experiment: Downregulation of EFG1 in azole resistant Candida albicans 0304103 at 64 ug/ml by qRT-PCR analysis; type: functional; settings: dose 64.0 µg/ml
[10] = tested on: Candida tropicalis; experiment: Antibiofilm activity against azole resistant Candida tropicalis 10186 assessed as inhibition of biofilm formation incubated for 24 hrs by XTT-dye based assay; type: functional, organism-based; settings: dose 4-64 µg/ml; how it was run: as §1
[11] = Inhibition of recombinant Candida albicans SAP2 using Dabcyl-Arg-Lys-Pro-Ala-Leu-Phe-Phe-Arg-Leu-Glu (EDANS)-Arg-OH as substrate incubated for 30 mins followed by substrate addition and measured after 30 mins by spectrophotometry
[12] = tested on: Candida albicans; experiment: Antifungal activity against azole resistant Candida albicans 0304103 infected in ICR mouse assessed as reduction in fungal burden in kidney at 10 mg/kg, ip administered for 4 days; type: functional, organism-based; settings: time 4.0 day
How it was run: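 Female ICR mice (20–25 g) were immunosuppressed with cyclophosphamide, 100 mg/kg ip in saline. After 24 h they were infected iv with 0.2 mL of 1×10^5 CFU/mL cells. Starting 24 h after infection, mice (4 per group) received the drug ip once daily for four days; controls received saline or fluconazole 10 mg/kg. Kidneys were homogenized and plated on YPD at 30°C for log10 CFU.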

[13] = tested on: Candida albicans; experiment: Antibiofilm activity against azole resistant Candida albicans 0304103 assessed as inhibition of biofilm formation at 32 ug/ml in presence of fluconazole incubated for 24 hrs by XTT-dye based assay relative to control; type: functional
[14] = tested on: Candida tropicalis; experiment: Antibiofilm activity against azole resistant Candida tropicalis 10186 assessed as inhibition of biofilm formation at 64 ug/ml incubated for 24 hrs by XTT-dye based assay relative to control; type: functional; how it was run: as §1
[15] = tested on: Candida albicans; experiment: Inhibition of hyphal formation in azole sensitive Candida albicans SC5314 at 4 to 32 ug/ml incubated for 3 hrs by microscopic imaging analysis; type: functional, organism-based; settings: dose 4-32 µg/ml; how it was run: as §2
[16] = tested on: Candida albicans; experiment: Downregulation of ALS3 in azole resistant Candida albicans 0304103 at 64 ug/ml by qRT-PCR analysis; type: functional; settings: dose 64.0 µg/ml
[17] = tested on: Candida albicans; experiment: Downregulation of ECE2 in azole resistant Candida albicans 0304103 at 64 ug/ml by qRT-PCR analysis; type: functional; settings: dose 64.0 µg/ml
[18] = tested on: Candida albicans; experiment: Inhibition of hyphal formation in azole resistant Candida albicans 0304103 at 128 ug/ml incubated for 3 hrs by microscopic imaging analysis; type: functional; how it was run: as §2
[19] = tested on: Candida albicans; experiment: Antibiofilm activity against azole resistant Candida albicans 0304103 assessed as inhibition of biofilm formation at 0.5 ug/ml in presence of fluconazole incubated for 24 hrs by XTT-dye based assay; type: functional, organism-based; settings: dose 0.5 µg/ml
[20] = tested on: Candida albicans; experiment: Inhibition of hyphal formation in azole resistant Candida albicans 0304103 at 4 to 32 ug/ml incubated for 3 hrs by microscopic imaging analysis; type: functional, organism-based; settings: dose 4-32 µg/ml; how it was run: as §2

Cc1ccc(CN2C(=O)/C(=C/c3ccc(OCC(=O)O)cc3OCC(=O)O)c3ccc(-c4ccc(C)cc4)cc32)cc1
inhibition [1]: 100%
inhibition [2]: Dose-dependent effect
Activity [3]: Active
Activity [4]: Active
inhibition at 64 µg/mL [5]: 100%
Activity [6]: Active
inhibition [7]: Active
inhibition at 128 µg/mL [8]: 100%
Activity [9]: Active
inhibition [10]: Dose-dependent effect
IC50 [11]: 920 nM
Activity [12]: Active
inhibition at 32 µg/mL [13]: 90%
inhibition at 64 µg/mL [14]: > 50%
inhibition [15]: inactive
Activity [16]: Active
Activity [17]: Active
inhibition at 128 µg/mL [18]: 100%
inhibition [19]: Active
inhibition [20]: inactive
